Source: ChEMBL document CHEMBL1671838, “Discovery of MK-1220: A Macrocyclic Inhibitor of Hepatitis C Virus NS3/4A Protease with Improved Preclinical Plasma Exposure” (ACS Med Chem Lett, 2011)

Legend:
[1] = tested on: Hepatitis C virus; test: Antiviral activity against HCV1b con1 infected in human HuH7 cells assessed as inhibition of viral replication after 24 hrs in presence of 10% fetal bovine serum; type: functional, organism-based, Hepacivirus hominis; settings: Con1, Huh-7, 24 h
Summary of the method: (§1)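 Cell-based HCV replicon assay giving IC50. Genotype 1b replicon run with 10% fetal bovine serum or with 50% normal human serum. Genotype 2a replicon run with 10% FBS.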

[2] = tested on: Hepatitis C virus; test: Antiviral activity against HCV1b con1 infected in human HuH7 cells assessed as inhibition of viral replication after 24 hrs in presence of 50% normal human serum; type: functional, organism-based, Hepacivirus hominis; settings: Con1, Huh-7, 24 h; summary of the method: as §1
[3] = Inhibition of HCV NS3/4A protease expressed Escherichia coli after 1 hr by time-resolved fluorescence assay; set-up: species or system Hepacivirus hominis
Summary of the method: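 Binding assay against genotype 1b HCV NS3/4A protease, read by time-resolved fluorescence; potency expressed as Ki.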

[4] = Drug level in Sprague-Dawley rat liver at 5 mg/kg, po after 4 hrs; type: ADME, organism-based; set-up: dose 5 mg/kg, route oral; settings: read-out: Drug uptake
Summary of the method: (§2)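 Rat PK screen: 5 mg/kg given orally in PEG400, n = 2; plasma AUC calculated from a 4 h experiment, and liver concentration measured at 4 h after dosing.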

[5] = AUC in Sprague-Dawley rat plasma at 5 mg/kg, po after 4 hrs; type: ADME, organism-based; set-up: time < 4 hr, dose 5 mg/kg, route oral; summary of the method: as §2
[6] = tested on: Hepatitis C virus; test: Antiviral activity against HCV2a infected in human HuH7 cells assessed as inhibition of viral replication after 24 hrs in presence of 10% fetal bovine serum; type: functional, organism-based, Hepacivirus hominis; settings: genotype 2a, Huh-7, 24 h; summary of the method: as §1
[7] = Clearance in Sprague-Dawley rat at 2 mg/kg, iv; type: ADME, organism-based; set-up: dose 2 mg/kg, route intravenous; settings: in vivo
Summary of the method: (§3)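 IV PK: 2 mg/kg dosed intravenously in DMSO to rat (n = 4) and dog (n = 2).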

[8] = Half life in Sprague-Dawley rat at 2 mg/kg, iv; type: ADME, organism-based; set-up: dose 2 mg/kg, route intravenous; settings: in vivo; summary of the method: as §3
[9] = Bioavailability in Sprague-Dawley rat at 2 mg/kg, iv and 5 mg/kg, po; type: ADME, organism-based; settings: in vivo
Summary of the method: (§4)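 Bioavailability derived from IV dosing at 2 mg/kg in DMSO (rat n = 4, dog n = 2) and PO dosing at 5 mg/kg in 10% Tween (rat n = 3, dog n = 2).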

[10] = Cmax in Sprague-Dawley rat at 5 mg/kg, po; type: ADME, organism-based; set-up: dose 5 mg/kg, route oral; settings: in vivo
Summary of the method: (§5)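 Oral PK study: 5 mg/kg PO in 10% Tween. Rat n = 3, dog n = 2. Plasma exposure was measured in both species, and dog liver levels were measured at 2 h and 26 h after dosing.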

[11] = AUC in Sprague-Dawley rat at 5 mg/kg, po; type: ADME, organism-based; set-up: dose 5 mg/kg, route oral; settings: plasma; summary of the method: as §5
[12] = Drug level in Sprague-Dawley rat liver at 5 mg/kg, po after 24 hrs; type: ADME, organism-based; set-up: dose 5 mg/kg, route oral; settings: read-out: Drug uptake
Summary of the method: (§6)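 Single oral dose of 5 mg/kg in 10% Tween vehicle; n = 3 for rat and n = 2 for dog. Liver drug concentration was measured at 24 h in rat and at 26 h in dog.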

[13] = Clearance in Beagle dog at 2 mg/kg, iv; type: ADME, organism-based, Canis lupus familiaris; set-up: dose 2 mg/kg, route intravenous; settings: in vivo; summary of the method: as §3
[14] = Half life in Beagle dog at 2 mg/kg, iv; type: ADME, organism-based, Canis lupus familiaris; set-up: dose 2 mg/kg, route intravenous; settings: in vivo; summary of the method: as §3
[15] = Bioavailability in Beagle dog at 2 mg/kg, iv and 5 mg/kg, po; type: ADME, organism-based, Canis lupus familiaris; settings: in vivo; summary of the method: as §4
[16] = Cmax in Beagle dog at 5 mg/kg, po; type: ADME, organism-based, Canis lupus familiaris; set-up: dose 5 mg/kg, route oral; settings: in vivo; summary of the method: as §5
[17] = AUC in Beagle dog at 5 mg/kg, po; type: ADME, organism-based, Canis lupus familiaris; set-up: dose 5 mg/kg, route oral; settings: plasma; summary of the method: as §5
[18] = Drug level in Beagle dog liver at 5 mg/kg, po after 2 hrs; type: ADME, organism-based, Canis lupus familiaris; set-up: dose 5 mg/kg, route oral; settings: read-out: Drug uptake; summary of the method: as §5
[19] = Drug level in Beagle dog liver at 5 mg/kg, po after 26 hrs; type: ADME, organism-based, Canis lupus familiaris; set-up: dose 5 mg/kg, route oral; settings: read-out: Drug uptake; summary of the method: as §6
[20] = Cmax in rhesus monkey at 5 mg/kg, po; type: ADME, organism-based, Macaca mulatta; set-up: dose 5 mg/kg, route oral; settings: in vivo
Summary of the method: (§7)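 Rhesus monkey oral PK: 5 mg/kg PO in 10% Tween, n = 2.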

[21] = AUC in rhesus monkey at 5 mg/kg, po; type: ADME, organism-based, Macaca mulatta; set-up: dose 5 mg/kg, route oral; settings: plasma; summary of the method: as §7
[22] = Selectivity ratio Ki for HCV NS3/4A protease to Ki for trypsin
[23] = Selectivity ratio Ki for HCV NS3/4A protease to Ki for chymotrypsin
[24] = Clearance in rhesus monkey at 1 mg/kg, iv; settings: in vivo
[25] = Half life in rhesus monkey at 1 mg/kg, iv; settings: in vivo
[26] = Bioavailability in rhesus monkey at 1 mg/kg, iv and 5 mg/kg, po; settings: in vivo

Which IC50 [1] does the source give for `C=C[C@@H]1C[C@]1(NC(=O)[C@@H]1C[C@@H]2CN1C(=O)[C@H](C1CCCCC1)NC(=O)OCCCCCc1cc(OC)c3ccnc(c3c1)O2)C(=O)NS(=O)(=O)C1CC1` here?
The IC50 was 3 nM.

And the IC50 [2]?
Its IC50 is 60 nM.

What about the Ki [3] of the same molecule?
The Ki was 0.05 nM.

What about the concentration at 4 h [4] of the same molecule?
Its concentration at 4 h is 13.2 µM.

What about the AUC at 4 h [5] of the same molecule?
The AUC at 4 h was 2.5 µM·h.

What about the IC50 [6] of the same molecule?
The IC50 was 6 nM.

With `C=C[C@@H]1C[C@]1(NC(=O)[C@@H]1C[C@@H]2CN1C(=O)[C@H](C1CCCC1)NC(=O)OCC(C)(C)CCCc1ccc3ccnc(c3c1)O2)C(=O)NS(=O)(=O)C1CC1` as the molecule, how does the IC50 [1] read?
The IC50 was 2 nM.

What about the IC50 [2] of the same molecule?
Its IC50 is 10 nM.

What about the Ki [3] of the same molecule?
Its Ki is 0.02 nM.

What about the concentration at 4 h [4] of the same molecule?
Its concentration at 4 h is 16 µM.

And the AUC at 4 h [5]?
Its AUC at 4 h is 0.18 µM·h.

And the IC50 [6]?
The IC50 was 11 nM.

What does the source list for `C=C[C@@H]1C[C@]1(NC(=O)[C@@H]1C[C@@H]2CN1C(=O)[C@H](C1Cc3ccccc3C1)NC(=O)OCCC/C=C/c1ccc3ccnc(c3c1)O2)C(=O)NS(=O)(=O)C1CC1`?
IC50 [1]: 5 nM; IC50 [2]: 20 nM; Ki [3]: 0.07 nM; concentration at 4 h [4]: 4.5 µM; AUC at 4 h [5]: 0.15 µM·h

Which IC50 [1] does the source give for `C=C[C@@H]1C[C@]1(NC(=O)[C@@H]1C[C@@H]2CN1C(=O)[C@H](C1CCCCC1)NC(=O)OCCC/C=C/c1ccc3ccnc(c3c1)O2)C(=O)NS(=O)(=O)C1CC1` here?
Its IC50 is 2.5 nM.

What about the IC50 [2] of the same molecule?
Its IC50 is 78 nM.

And the Ki [3]?
The Ki was 0.063 nM.

What about the concentration at 4 h [4] of the same molecule?
Its concentration at 4 h is 46.9 µM.

What about the AUC at 4 h [5] of the same molecule?
The AUC at 4 h was 0.67 µM·h.

Which IC50 [1] does the source give for `C=C[C@@H]1C[C@]1(NC(=O)[C@@H]1C[C@@H]2CN1C(=O)[C@H](C(C)(C)C)NC(=O)OCCCCCc1cc(OC(F)(F)F)c3ccnc(c3c1)O2)C(=O)NS(=O)(=O)C1CC1` here?
The IC50 was 50 nM.

What about the IC50 [2] of the same molecule?
Its IC50 is 4400 nM.

What about the Ki [3] of the same molecule?
The Ki was 0.75 nM.

And the concentration at 4 h [4]?
Its concentration at 4 h is 8.8 µM.

What about the AUC at 4 h [5] of the same molecule?
Its AUC at 4 h is 1.6 µM·h.

For `C=C[C@@H]1C[C@]1(NC(=O)[C@@H]1C[C@@H]2CN1C(=O)[C@H](C(C)(C)C)NC(=O)OCCC/C=C/c1ccc3ccnc(c3c1)O2)C(=O)NS(=O)(=O)C1CC1`, which IC50 [1] is on record?
The IC50 was 4.5 nM.

And the IC50 [2]?
Its IC50 is 14 nM.

And the Ki [3]?
Its Ki is 0.04 nM.

And the concentration at 4 h [4]?
The concentration at 4 h was 18.6 µM.

What about the AUC at 4 h [5] of the same molecule?
Its AUC at 4 h is 0.36 µM·h.

For `C=C[C@@H]1C[C@]1(NC(=O)[C@@H]1C[C@@H]2CN1C(=O)[C@H](C(C)(C)C)NC(=O)OCCCCCc1cc(OCC)c3ccnc(c3c1)O2)C(=O)NS(=O)(=O)C1CC1`, which IC50 [1] is on record?
The IC50 was 6 nM.

And the IC50 [2]?
Its IC50 is 500 nM.

And the Ki [3]?
Its Ki is 0.37 nM.

And the concentration at 4 h [4]?
Its concentration at 4 h is 15.2 µM.

And the AUC at 4 h [5]?
The AUC at 4 h was 6.9 µM·h.

With `C=C[C@@H]1C[C@]1(NC(=O)[C@@H]1C[C@@H]2CN1C(=O)[C@H](C(C)(C)C)NC(=O)OCCCCCc1cc(CC)c3ccnc(c3c1)O2)C(=O)NS(=O)(=O)C1CC1` as the molecule, how does the IC50 [1] read?
Its IC50 is 2.5 nM.

What about the IC50 [2] of the same molecule?
The IC50 was 90 nM.

What about the Ki [3] of the same molecule?
The Ki was 0.14 nM.

What about the concentration at 4 h [4] of the same molecule?
Its concentration at 4 h is 12.5 µM.

And the AUC at 4 h [5]?
The AUC at 4 h was 2.1 µM·h.

Which IC50 [1] does the source give for `C=C[C@@H]1C[C@]1(NC(=O)[C@@H]1C[C@@H]2CN1C(=O)[C@H](C(C)(C)C)NC(=O)OCCCCCc1cc(I)c3ccnc(c3c1)O2)C(=O)NS(=O)(=O)C1CC1` here?
Its IC50 is 2.3 nM.

And the IC50 [2]?
The IC50 was 56 nM.

And the Ki [3]?
The Ki was 0.03 nM.

And the concentration at 4 h [4]?
The concentration at 4 h was 24.5 µM.

What about the AUC at 4 h [5] of the same molecule?
Its AUC at 4 h is 1.4 µM·h.

Which results are given for `C=C[C@@H]1C[C@]1(NC(=O)[C@@H]1C[C@@H]2CN1C(=O)[C@H](C(C)(C)C)NC(=O)OCCCCCc1cc(SC)c3ccnc(c3c1)O2)C(=O)NS(=O)(=O)C1CC1`?
IC50 [1]: 2 nM; IC50 [2]: 34 nM; Ki [3]: 0.03 nM; concentration at 4 h [4]: 12.6 µM; AUC at 4 h [5]: 1.8 µM·h

Which results are given for `C=C[C@@H]1C[C@]1(NC(=O)[C@@H]1C[C@@H]2CN1C(=O)[C@H](C1CCCCC1)NC(=O)OCC(C)(C)CCCc1cc3c(nccc3cc1OC)O2)C(=O)NS(=O)(=O)C1CC1`?
IC50 [1]: 4 nM; IC50 [2]: 11 nM; clearance [7]: 3.4 mL/min/kg; half-life [8]: 5.7 h; bioavailability [9]: 37%; Cmax [10]: 4.4 µM; AUC [11]: 12.1 µM·h; concentration at 24 h [12]: 9.9 µM; clearance [13]: 3.6 mL/min/kg; half-life [14]: 2.5 h; bioavailability [15]: 41%; Cmax [16]: 4 µM; AUC [17]: 12.4 µM·h; concentration at 2 h [18]: 54 µM; concentration at 26 h [19]: 10.3 µM; Cmax [20]: 0.3 µM; AUC [21]: 1.2 µM·h; Ratio Ki [22]: > 50000; Ratio Ki [23]: > 50000; Ki [3]: 0.02 nM; concentration at 4 h [4]: 23 µM; AUC at 4 h [5]: 11.8 µM·h; IC50 [6]: 5 nM; clearance [24]: 8.3 mL/min/kg; half-life [25]: 1.3 h; bioavailability [26]: 9%

For `C=C[C@@H]1C[C@]1(NC(=O)[C@@H]1C[C@@H]2CN1C(=O)[C@H](C1CCCC1)NC(=O)OCCC/C=C/c1ccc3ccnc(c3c1)O2)C(=O)NS(=O)(=O)C1CC1`, which IC50 [1] is on record?
Its IC50 is 2 nM.

And the IC50 [2]?
The IC50 was 40 nM.

What about the Ki [3] of the same molecule?
The Ki was 0.1 nM.

What about the concentration at 4 h [4] of the same molecule?
Its concentration at 4 h is 9.2 µM.

What about the AUC at 4 h [5] of the same molecule?
The AUC at 4 h was 4.2 µM·h.
